Screening results deposited in PubChem by several laboratories.
The list is not random: actives were taken first. Their share in the collection is about 2.2%.
ASAP1 GAP inh: inhibitors of human ASAP1 ArfGAP activity, primary screen, biochemical, fluorescence polarization. inhibition, % at 16.5 µM. ASAP1-stimulated ARF1 GTP hydrolysis, GDP FP detection. Arf-GAP with SH3 domain, ANK repeat and PH domain-containing protein 1 (Homo sapiens), …. actives 0.19% (n = 360,000); in the data active = inhibition above about 25%;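 also: 0% = vehicle with enzyme and substrate and 100% = no enzyme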
Target sequence (Q9ULH1 325-724 limits assumed): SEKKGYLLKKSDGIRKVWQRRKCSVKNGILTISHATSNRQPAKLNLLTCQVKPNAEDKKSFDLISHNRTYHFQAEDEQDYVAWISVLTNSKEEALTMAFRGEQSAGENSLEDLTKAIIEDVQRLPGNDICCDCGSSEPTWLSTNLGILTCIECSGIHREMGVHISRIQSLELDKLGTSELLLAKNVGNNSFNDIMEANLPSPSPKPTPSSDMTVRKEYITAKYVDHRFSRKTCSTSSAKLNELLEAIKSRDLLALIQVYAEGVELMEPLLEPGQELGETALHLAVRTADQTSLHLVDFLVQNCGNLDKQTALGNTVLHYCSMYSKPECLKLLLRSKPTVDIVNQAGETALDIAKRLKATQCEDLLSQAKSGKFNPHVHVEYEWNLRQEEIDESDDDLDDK
rCAG binder: binders of r(CAG) RNA repeats, primary screen, biochemical, fluorescence. AID 651821, 2012. inhibition, % at 3 µM. actives 1.3% (n = 370,000). r(CAG) RNA repeat, TO-PRO-1 dye displacement fluorescence;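 active = inhibition above the plate cutoff, the mean of all test compounds on that plate plus 3 SD, cut at about 35% in these data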;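 also: 0% = DMSO alone and 100% = 100 µM mitoxantrone as full dye displacement; higher means more dye released from RNA so lower well fluorescence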
NadD block: inhibitors of S. aureus NadD, primary screen, biochemical, colorimetric, uHTS. Nicotinate-nucleotide adenylyltransferase NadD (Staphylococcus aureus N315). actives 0.78% (n = 360,000). purified NadD enzyme, colorimetric absorbance read-out. inhibition, % at 20 µM; in the data active = inhibition above about 26%
ARFGAP1 inhibitor: inhibitors of rat ARFGAP1 GAP activity, primary screen, biochemical, fluorescence polarization, GDP tracer; inhibition, % at 16.5 µM; Arfgap1-stimulated ARF1 GTP hydrolysis, GDP FP detection; AID 651572, 2012; actives 0.26% (n = 360,000);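 active = inhibition above a per-plate limit, mean inhibition of low control wells plus 3 SD, cut at about 25% in these data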;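 also: 0% = DMSO wells with enzyme and 100% = wells lacking Arfgap1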
Target sequence (Q62848 1-136 limits assumed): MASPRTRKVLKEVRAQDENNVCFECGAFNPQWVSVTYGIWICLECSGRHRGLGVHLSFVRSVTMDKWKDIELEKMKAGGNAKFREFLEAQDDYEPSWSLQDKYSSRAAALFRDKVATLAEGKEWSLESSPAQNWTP
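Material: rat Arfgap1 GAP domain (His6, aa 1-136), purified enzyme. Also added: human ARF1(Δ1-17)-GTP substrate. Compound dosing: 16.5 µM single point, 1.26% DMSO. Timing: enzyme reaction 120 min at 25 °C after 20 min preincubation. Signal: GDP detection by fluorescence polarization. Read-out basis: percent inhibition of GAP-stimulated GDP formation, scaled between DMSO and no-Arfgap1 medians.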
rCAG binder conf: small molecules binding CAG repeat RNA – biochemical, fluorescence, confirmation; inhibition, % at 3 µM; shares compounds with rCAG binder; r(CAG) RNA repeat, TO-PRO-1 dye displacement fluorescence; actives 70% (n = 4,300);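 active = inhibition above a per-plate cutoff, the mean inhibition of sample wells plus 3 SD, cut at about 35% in these data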;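 also: loss of TO-PRO-1 fluorescence as compound displaces dye from 1x1 AA loop RNA; 0% = DMSO only wells and 100% = 100 µM mitoxantrone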
DNA CAG counter: displacement of TO-PRO-1 from CAG DNA duplex, counter-screen for rCAG RNA repeat binder project, biochemical, fluorescence, TO-PRO-1 dye, d(CAG) DNA oligo | shares compounds with rCAG binder | d(CAG) DNA oligo TO-PRO-1 dye displacement | inhibition, % at 3 µM | actives 94% (n = 4,300) | AID 652068, 2013;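 active = inhibition above its plate's cutoff, the mean test-well inhibition plus 3 SD, cut at about 4.8% in these data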;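 also: 0% = DNA dye mix with DMSO and 100% = 100 µM mitoxantrone; hits displace the dye from DNA and so lower well fluorescence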
dCAG dye DR: inhibitors of DNA CAG/GTC TO-PRO-1 complex, dose response, counter-screen for rCAG RNA repeat binder project, biochemical, fluorescence, TO-PRO-1 dye. shares compounds with rCAG binder. DNA CAG/GTC duplex TO-PRO-1 dye displacement fluorescence. IC50, µM. actives 20% (n = 250). AID 686960, 2013; in the data active = IC50 below about 10 µM
An asterisk follows results filed as active; i = inactive; nt = no result shown.

SMILES	ASAP1 GAP inh	rCAG binder	NadD block	ARFGAP1 inhibitor	rCAG binder conf	DNA CAG counter	others
Cc1ccc(CN2CCCCC(NC(=O)C(C)(C)C)C2=O)cc1 (stereo not drawn)	nt	0	nt	nt	nt	nt
O=C(C[n+]1ccccc1)N/N=C/c1cc(Br)cc(Br)c1O	nt	nt	-10	nt	nt	nt
C=CCn1c(N)c(C(=O)NCC2CCCO2)c2nc3ccccc3nc21 (stereo not drawn)	17	2	-6	10	nt	nt
O=C(Cc1csc(NC(=O)Nc2cccc(Cl)c2)n1)NC1CCCC1	3	44*	-1	10	18	14*
C[C@@H]1CNC(=O)c2c(C(=O)Nc3ccc(CNC(=O)OC(C)(C)C)cc3)ncn21	3	3	12	-4	nt	nt
CN(C)S(=O)(=O)c1ccc(C(=O)Nc2cc3c(cc2C(=O)O)OCCCO3)cc1	7	59*	-12	1	29	5.1*
COC(=O)[C@]12C[C@H](CC(=O)N3CCCCC3)C(=O)N(Cc3ccc4c(c3)OCO4)C1=C[C@H](C(C)C)O[C@@H]2C1CC1	nt	1	nt	nt	nt	nt
N#Cc1c(-c2cccs2)nc(SCc2ccc(Cl)cc2)[nH]c1=O	3	87*	16	-30	88*	68*
CC(/C=C1\SC(=S)N(CCCC(=O)Nc2ccc(C(=O)O)cc2)C1=O)=C\c1ccccc1	3	74*	25	7	85*	53*
O=C(c1ccco1)[C@@H]1[C@@H]2C(=O)N(c3ccc(Br)cc3)C(=O)[C@@H]2C2c3ccccc3C=CN21 (stereo partly drawn)	0	38*	32*	-8	29	16*
O=C(C[C@@H]1CC[C@@H]2[C@H](COC[C@H](O)CN2C(=O)Nc2ccc(F)cc2)O1)NCCc1ccncc1	-1	2	nt	6	nt	nt
CC(CC(=O)c1ccccc1)=NCCCN=C(C)CC(=O)c1ccccc1	-4	3	-5	-2	nt	nt
CCOC(=O)C1=C(C)N=c2sc(=Cc3ccc(OCC(=O)O)cc3)c(=O)n2C1c1ccc(SC)cc1 (stereo not drawn)	4	82*	26	-15	71*	37*
O=C(O)CN1C(=O)/C(=C\c2cccc(OCc3ccc(F)cc3)c2)SC1=S	1	81*	2	-3	80*	44*
O=C(/C=C/c1ccco1)NC(=S)Nc1nc(-c2ccc(Cl)cc2)cs1	-4	15	24	1	nt	nt
CC(=O)N[C@H](Cc1c[nH]c2ccccc12)C(=O)O	-20	1	-2	-9	nt	nt
COc1cccc(-c2nc(-c3ccccc3)c(-c3ccccc3)[nH]2)c1OCC(=O)O	-16	64*	8	-9	61*	19*
CCC(C(=O)Nc1cc(C(=O)O)ccc1C)c1ccccc1 (stereo not drawn)	-9	-8	-5	-10	nt	nt
O=C(Nc1cc(Cl)ccc1O)c1cc(-c2ccco2)on1	14	46*	10	12	18	12*
N#C/C(=C\c1c[nH]c2ccccc12)C(=O)NC1CC1	-13	54*	-2	-4	1	1
CC1CCCCN1S(=O)(=O)c1ccc(C(=O)Nc2nnc(-c3ccncc3)o2)cc1 (stereo not drawn)	2	14	12	-3	nt	nt
O=C(Nc1ccc(S(=O)(=O)Nc2nccs2)cc1)c1nn(-c2ccc(F)cc2)ccc1=O	10	46*	14	4	45*	20*
CCOC(=O)CC1(NC(=O)c2cc(COc3cccc(OC)c3)on2)CCCCC1	-6	-4	-4	5	nt	nt
COc1ccc(-c2csc(/C(C#N)=C(\O)CSc3nccn3C)n2)cc1OC	1	38*	14	-5	59*	22*
Cc1ccc(S(=O)(=O)Oc2ccc(/C=C3/C(=N)N4C(=NC3=O)SN=C4S(C)(=O)=O)cc2)cc1	-3	32	10	-1	nt	nt
SMILES	ASAP1 GAP inh	rCAG binder	NadD block	ARFGAP1 inhibitor	rCAG binder conf	DNA CAG counter	others
COC(=O)[C@]12C[C@H](CC(=O)NCCCN3CCCC3=O)C(=O)N(Cc3ccco3)C1=C[C@H](C1CCCC1)O[C@@H]2C	nt	2	nt	nt	nt	nt
Cc1c(Br)cc(-c2nnco2)cc1Br	12	40*	-4	1	4	1
COc1ccc(Nc2cc(C)c3c(O)cccc3n2)cc1	0	8	-2	-6	nt	nt
COc1cc(/C=N/NC(=O)/C(=C\c2ccc([N+](=O)[O-])cc2)NC(=O)c2ccccc2)cc(OC)c1O	-1	28	10	-8	nt	nt
O=C(O)CN1C(=O)/C(=C/c2ccsc2)SC1=S	-4	2	-3	-9	nt	nt
CCN(Cc1cc2cc(OC)ccc2[nH]c1=O)C(=O)Cc1ccc(OC)cc1	-13	-1	4	-12	nt	nt
Cc1cccc(NC(=S)N/N=C/c2c[nH]c3ccccc23)c1	10	36*	4	-1	23	14*
O=C1COc2ccc(C(=O)COC(=O)c3sc4ccccc4c3Cl)cc2N1	17	6	19	20	nt	nt
COc1ccc(Cl)cc1NC(=S)NNC(=O)c1cccs1	12	36*	4	2	34	9.6*
Cc1cccc(C)c1-n1c(SCC(=O)Nc2ccc(C(=O)O)cc2)nnc1-c1cccc(S(=O)(=O)N(C)C)c1	-1	38*	2	0	29	4
COc1ccc2nc(N/C(=N/S(=O)(=O)c3cccs3)c3ccccc3Cl)sc2c1	-10	48*	7	-10	41*	13*
COc1ccccc1NS(=O)(=O)c1cc([N+](=O)[O-])ccc1N/N=C/c1c[nH]c2ccccc12	7	74*	26	-2	71*	36*
COc1ccc2[nH]c3c(c2c1)CCN1C(=O)C(CC(=O)NCCCn2ccnc2)C[C@H](C(=O)N2CCOCC2)[C@@]31CCC1CCCC1 (stereo partly drawn)	13	3	11	10	nt	nt
Cc1ccc(N=C2S/C(=C/c3cccc(OCC(=O)O)c3)C(=O)N2C)cc1C	-13	58*	4	-5	64*	23*
COc1ccccc1NS(=O)(=O)c1cc(NC(=O)C(C)(C)C)ccc1N1CCOCC1	-9	1	-3	5	nt	nt
CC(C)C[C@@H]1COc2cc(N3CCCC3)ccc2S(=O)(=O)N1C	nt	-2	nt	nt	nt	nt
CCCc1cc(=O)oc2cc(C)cc(OCC(=O)NC(Cc3ccc(Cl)cc3)C(=O)O)c12 (stereo not drawn)	-1	45*	-1	10	47*	10*	dCAG dye DR=>30
Oc1ccc(/C=N/Nc2ccnc3cc(Cl)ccc23)c(O)c1O	0	38*	59*	-1	59*	28*	dCAG dye DR=i
Cc1ccc(NC(=O)CN2C(=O)S/C(=C/c3ccc(-c4cc(C(=O)O)ccc4C)o3)C2=O)cc1C	7	46*	50*	-18	91*	74*
